Drawing on ChEMBL document CHEMBL1828554, “3,5-dimethylisoxazoles act as acetyl-lysine-mimetic bromodomain ligands” (J Med Chem, 2011), this text covers ΔTm and IC50 for ten compounds.

Test [1] deals with T1, CREB-binding protein (Homo sapiens, UniProt Q92793). Kind of test: Binding affinity to CREBBP assessed as change in melting temperature at 100 uM by differential scanning fluorimetry. The method in brief: (§1)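 Thermal shift by differential scanning fluorimetry on a real-time PCR instrument. Bromodomain protein at 2 μM, compound at 100 μM, in 10 mM HEPES pH 7.5, 500 mM NaCl with SyproOrange dye diluted 1:1000. The observed melting temperature shift was measured in duplicate, and the average was reported.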
A general note: Differential scanning fluorimetry follows unfolding on heating by fluorescence.
Target sequence in this assay (Q92793 2-2442 limits assumed): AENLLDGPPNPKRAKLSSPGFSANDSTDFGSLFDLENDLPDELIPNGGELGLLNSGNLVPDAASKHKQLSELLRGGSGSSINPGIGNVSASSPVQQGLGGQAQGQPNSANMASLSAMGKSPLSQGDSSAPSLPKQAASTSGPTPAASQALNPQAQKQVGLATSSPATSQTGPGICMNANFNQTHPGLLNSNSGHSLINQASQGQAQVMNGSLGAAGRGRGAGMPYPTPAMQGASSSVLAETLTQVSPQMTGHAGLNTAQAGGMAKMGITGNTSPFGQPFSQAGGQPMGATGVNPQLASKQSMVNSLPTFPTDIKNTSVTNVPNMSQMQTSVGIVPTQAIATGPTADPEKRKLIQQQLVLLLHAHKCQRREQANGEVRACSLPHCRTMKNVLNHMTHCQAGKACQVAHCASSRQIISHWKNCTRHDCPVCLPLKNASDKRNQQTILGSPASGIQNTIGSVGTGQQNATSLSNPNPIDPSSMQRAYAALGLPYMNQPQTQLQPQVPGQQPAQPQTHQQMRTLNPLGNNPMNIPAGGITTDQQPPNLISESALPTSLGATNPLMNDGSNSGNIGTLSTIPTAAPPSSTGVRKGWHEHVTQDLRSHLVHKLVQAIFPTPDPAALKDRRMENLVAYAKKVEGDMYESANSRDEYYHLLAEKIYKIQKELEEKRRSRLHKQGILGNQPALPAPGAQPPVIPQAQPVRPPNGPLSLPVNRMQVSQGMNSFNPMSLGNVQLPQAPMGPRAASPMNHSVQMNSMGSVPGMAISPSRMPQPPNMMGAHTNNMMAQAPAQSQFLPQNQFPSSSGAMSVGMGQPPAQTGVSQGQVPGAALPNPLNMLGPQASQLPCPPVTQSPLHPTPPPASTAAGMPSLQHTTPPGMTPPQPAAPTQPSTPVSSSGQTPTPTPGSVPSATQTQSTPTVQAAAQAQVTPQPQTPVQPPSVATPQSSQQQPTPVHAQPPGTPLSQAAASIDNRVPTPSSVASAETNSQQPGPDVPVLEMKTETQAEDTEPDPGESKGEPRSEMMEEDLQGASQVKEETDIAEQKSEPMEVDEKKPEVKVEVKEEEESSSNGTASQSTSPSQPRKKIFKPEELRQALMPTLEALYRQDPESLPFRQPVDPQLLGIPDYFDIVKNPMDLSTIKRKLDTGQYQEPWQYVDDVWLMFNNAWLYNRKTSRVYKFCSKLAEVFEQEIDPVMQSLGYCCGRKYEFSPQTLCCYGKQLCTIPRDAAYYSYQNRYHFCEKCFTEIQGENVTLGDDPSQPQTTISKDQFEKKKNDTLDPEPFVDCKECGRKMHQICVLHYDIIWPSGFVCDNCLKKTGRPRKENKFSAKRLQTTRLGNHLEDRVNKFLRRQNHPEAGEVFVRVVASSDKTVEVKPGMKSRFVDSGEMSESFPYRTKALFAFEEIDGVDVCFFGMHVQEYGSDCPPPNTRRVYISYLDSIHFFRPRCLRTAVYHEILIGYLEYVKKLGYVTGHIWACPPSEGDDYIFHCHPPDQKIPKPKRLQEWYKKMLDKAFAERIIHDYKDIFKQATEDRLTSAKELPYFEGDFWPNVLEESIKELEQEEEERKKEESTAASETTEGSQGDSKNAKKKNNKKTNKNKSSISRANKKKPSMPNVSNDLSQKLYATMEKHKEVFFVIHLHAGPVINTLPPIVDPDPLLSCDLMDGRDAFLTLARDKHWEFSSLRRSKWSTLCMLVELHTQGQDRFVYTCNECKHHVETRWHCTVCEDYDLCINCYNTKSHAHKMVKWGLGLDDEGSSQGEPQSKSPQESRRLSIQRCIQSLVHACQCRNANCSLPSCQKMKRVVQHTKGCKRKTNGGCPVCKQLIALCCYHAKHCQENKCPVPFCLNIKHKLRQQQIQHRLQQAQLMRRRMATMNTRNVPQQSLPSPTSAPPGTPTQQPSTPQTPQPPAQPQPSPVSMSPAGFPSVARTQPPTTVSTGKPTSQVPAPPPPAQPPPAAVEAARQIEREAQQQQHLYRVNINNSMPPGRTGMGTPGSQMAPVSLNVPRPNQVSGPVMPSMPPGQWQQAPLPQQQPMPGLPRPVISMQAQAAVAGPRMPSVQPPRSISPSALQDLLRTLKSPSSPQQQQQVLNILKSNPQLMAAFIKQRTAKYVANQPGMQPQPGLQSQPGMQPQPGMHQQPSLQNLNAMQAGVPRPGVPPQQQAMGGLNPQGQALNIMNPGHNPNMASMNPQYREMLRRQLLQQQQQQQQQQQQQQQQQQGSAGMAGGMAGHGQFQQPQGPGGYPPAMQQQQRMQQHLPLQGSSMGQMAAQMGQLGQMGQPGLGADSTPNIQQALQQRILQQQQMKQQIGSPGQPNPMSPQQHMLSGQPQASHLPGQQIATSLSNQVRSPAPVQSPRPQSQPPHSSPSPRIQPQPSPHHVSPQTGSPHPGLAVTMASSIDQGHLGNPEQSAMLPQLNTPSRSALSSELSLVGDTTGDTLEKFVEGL

Test [2] addresses T2, Bromodomain-containing protein 4 (Homo sapiens, UniProt O60885). Kind of test: Displacement of H4Ac4 peptide from first bromodomain of human BRD4 by peptide displacement assay. The method, boiled down: (§2)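 AlphaScreen displacement of a biotinylated tetra-acetylated H4 peptide (SGRGK(Ac)GGK(Ac)GLGK(Ac)GGAK(Ac)RHRK(Biotin)) from the bromodomain. Run in duplicate on one plate.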

For test [3], the target named is Protein polybromo-1 (Homo sapiens) (UniProt Q86U86). Put plainly: Binding affinity to PB1 assessed as change in melting temperature at 100 uM by differential scanning fluorimetry. The method, boiled down:
as §1

Test [4] addresses T3, Bromodomain-containing protein 2 (Homo sapiens, UniProt P25440). Kind of test: Displacement of H4Ac4 peptide from first bromodomain of human BRD2 by peptide displacement assay. The method in brief:
as §2

Test [5] can be described thus: Binding affinity to LOC93349 assessed as change in melting temperature at 100 uM by differential scanning fluorimetry. The method, boiled down:
as §1

In test [6] the target is T3, Bromodomain-containing protein 2. Kind of test: Binding affinity to first bromodomain of BRD2 assessed as change in melting temperature at 100 uM by differential scanning fluorimetry. The method in brief: as §1
In test [7] the target is Bromodomain testis-specific protein (Homo sapiens) (UniProt Q58F21). Put plainly: Binding affinity to BRDT assessed as change in melting temperature at 100 uM by differential scanning fluorimetry. The method in brief: as §1
In test [8] the target is Bromodomain-containing protein 3 (Homo sapiens) (UniProt Q15059). Put plainly: Binding affinity to second bromodomain of BRD3 assessed as change in melting temperature at 100 uM by differential scanning fluorimetry. The method, boiled down:
as §1

Test [9] has as its target T2, Bromodomain-containing protein 4. Kind of test: Binding affinity to second bromodomain of BRD4 assessed as change in melting temperature at 100 uM by differential scanning fluorimetry. The method, boiled down:
as §1

For test [10], the target named is T3, Bromodomain-containing protein 2. Put plainly: Binding affinity to second bromodomain of BRD2 assessed as change in melting temperature at 100 uM by differential scanning fluorimetry. The method in brief:
as §1

Test [11] concerns the target T2, Bromodomain-containing protein 4. Put plainly: Binding affinity to first bromodomain of BRD4 assessed as change in melting temperature at 100 uM by differential scanning fluorimetry. The method in brief:
as §1

Test [12] deals with Bromodomain-containing protein 3 (Homo sapiens) (UniProt Q15059). Kind of test: Binding affinity to first bromodomain of BRD3 assessed as change in melting temperature at 100 uM by differential scanning fluorimetry. The method in brief:
as §1

The target in test [13] is T1, CREB-binding protein. Kind of test: Displacement of H3K56Ac from human CREBBP by peptide displacement assay.
Test [14] has as its target T4, Bromodomain adjacent to zinc finger domain protein 2B (Homo sapiens, UniProt Q9UIF8). Put plainly: Binding affinity to BAZ2B assessed as change in melting temperature at 100 uM by differential scanning fluorimetry. The method in brief:
as §1

For test [15], the target named is Histone acetyltransferase KAT2B (Homo sapiens) (UniProt Q92831). Kind of test: Binding affinity to PCAF assessed as change in melting temperature at 100 uM by differential scanning fluorimetry. The method in brief:
as §1

The target of test [16] is T1, CREB-binding protein. Put plainly: Inhibition of CREBBP. The method in brief: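 AlphaScreen peptide-displacement assay with the CREBBP bromodomain, using a biotinylated H3K56Ac histone peptide as the displaced ligand. Each concentration was run in duplicate on the same plate. IC50 was obtained by sigmoidal curve fitting of the duplicate data and reported with 95% confidence intervals, taken from a single assay.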

Test [17] has as its target T4, Bromodomain adjacent to zinc finger domain protein 2B. Put plainly: Inhibition of BAZ2B.

Sequence of Protein polybromo-1 (Homo sapiens) (Q86U86 whole entry): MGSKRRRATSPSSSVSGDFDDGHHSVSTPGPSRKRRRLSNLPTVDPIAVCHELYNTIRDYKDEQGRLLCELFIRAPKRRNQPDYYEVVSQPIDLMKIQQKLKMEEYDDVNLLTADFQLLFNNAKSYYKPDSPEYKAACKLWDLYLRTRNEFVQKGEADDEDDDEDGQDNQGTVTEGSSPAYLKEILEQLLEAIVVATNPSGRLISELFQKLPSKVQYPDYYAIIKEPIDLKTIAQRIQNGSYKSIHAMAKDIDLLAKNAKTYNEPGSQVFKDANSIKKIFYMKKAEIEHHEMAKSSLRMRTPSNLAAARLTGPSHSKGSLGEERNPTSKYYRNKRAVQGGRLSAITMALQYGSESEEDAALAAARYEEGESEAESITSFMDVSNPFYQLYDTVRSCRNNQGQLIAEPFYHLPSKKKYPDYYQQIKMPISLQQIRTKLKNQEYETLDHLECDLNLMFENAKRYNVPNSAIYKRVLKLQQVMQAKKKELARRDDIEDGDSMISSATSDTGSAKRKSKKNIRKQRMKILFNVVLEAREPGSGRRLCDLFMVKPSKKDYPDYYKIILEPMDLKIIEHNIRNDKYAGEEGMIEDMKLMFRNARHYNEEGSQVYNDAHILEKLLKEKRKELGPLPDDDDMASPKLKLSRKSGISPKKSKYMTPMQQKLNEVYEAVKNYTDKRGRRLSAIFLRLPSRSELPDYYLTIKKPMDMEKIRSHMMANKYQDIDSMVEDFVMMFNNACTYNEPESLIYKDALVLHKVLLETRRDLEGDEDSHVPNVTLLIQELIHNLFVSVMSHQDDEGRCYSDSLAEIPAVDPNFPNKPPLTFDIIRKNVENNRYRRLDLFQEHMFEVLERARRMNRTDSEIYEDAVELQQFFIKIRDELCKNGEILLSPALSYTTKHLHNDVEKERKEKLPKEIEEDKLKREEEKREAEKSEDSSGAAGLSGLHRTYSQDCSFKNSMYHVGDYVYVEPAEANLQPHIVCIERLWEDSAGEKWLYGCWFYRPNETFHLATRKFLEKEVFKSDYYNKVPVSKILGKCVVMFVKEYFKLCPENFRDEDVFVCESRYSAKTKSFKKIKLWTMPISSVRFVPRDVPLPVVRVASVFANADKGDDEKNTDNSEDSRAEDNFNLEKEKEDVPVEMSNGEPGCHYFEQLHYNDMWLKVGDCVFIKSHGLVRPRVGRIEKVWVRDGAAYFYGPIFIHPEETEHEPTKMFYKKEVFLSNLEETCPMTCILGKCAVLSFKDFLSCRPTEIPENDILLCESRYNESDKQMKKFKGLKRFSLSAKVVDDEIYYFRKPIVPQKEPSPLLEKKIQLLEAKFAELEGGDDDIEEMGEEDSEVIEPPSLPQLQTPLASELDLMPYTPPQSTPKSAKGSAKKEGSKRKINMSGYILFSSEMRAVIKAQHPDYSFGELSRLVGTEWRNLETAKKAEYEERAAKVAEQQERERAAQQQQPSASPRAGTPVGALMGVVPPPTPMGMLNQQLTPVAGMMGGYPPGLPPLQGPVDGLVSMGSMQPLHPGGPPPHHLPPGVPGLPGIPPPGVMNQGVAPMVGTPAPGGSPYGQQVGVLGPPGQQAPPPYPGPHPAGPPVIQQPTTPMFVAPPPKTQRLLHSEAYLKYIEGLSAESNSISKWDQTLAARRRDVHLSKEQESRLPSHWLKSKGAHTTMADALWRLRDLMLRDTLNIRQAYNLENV
Sequence of Histone acetyltransferase KAT2B (Homo sapiens) (Q92831 whole entry, looked up): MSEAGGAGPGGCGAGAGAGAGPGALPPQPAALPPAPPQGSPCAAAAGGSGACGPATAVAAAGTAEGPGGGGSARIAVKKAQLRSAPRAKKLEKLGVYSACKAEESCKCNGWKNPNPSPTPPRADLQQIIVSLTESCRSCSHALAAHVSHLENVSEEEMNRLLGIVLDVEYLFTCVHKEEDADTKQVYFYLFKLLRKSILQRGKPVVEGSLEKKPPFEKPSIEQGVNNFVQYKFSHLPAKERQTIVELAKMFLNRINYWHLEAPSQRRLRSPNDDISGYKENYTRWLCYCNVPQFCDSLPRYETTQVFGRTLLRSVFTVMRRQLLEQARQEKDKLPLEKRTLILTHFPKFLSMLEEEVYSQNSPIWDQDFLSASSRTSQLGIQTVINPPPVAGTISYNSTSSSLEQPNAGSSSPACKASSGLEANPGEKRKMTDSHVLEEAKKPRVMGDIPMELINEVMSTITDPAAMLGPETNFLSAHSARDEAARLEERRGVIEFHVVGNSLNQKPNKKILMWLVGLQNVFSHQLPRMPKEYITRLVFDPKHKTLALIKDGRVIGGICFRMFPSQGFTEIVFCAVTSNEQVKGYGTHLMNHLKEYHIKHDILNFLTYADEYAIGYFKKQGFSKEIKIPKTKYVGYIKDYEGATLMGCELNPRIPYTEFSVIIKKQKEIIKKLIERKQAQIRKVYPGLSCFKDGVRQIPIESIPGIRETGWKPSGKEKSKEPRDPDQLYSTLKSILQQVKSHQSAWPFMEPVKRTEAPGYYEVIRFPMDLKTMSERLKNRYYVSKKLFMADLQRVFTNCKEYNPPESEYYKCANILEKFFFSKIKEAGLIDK

For orientation: ΔTm means the shift of the melting midpoint relative to a reference. As usually defined, the IC50 is the concentration at which inhibition is half-maximal. A higher IC50 goes with weaker potency. Consider `CCOC(=O)c1cc(OCC)cc(-c2c(C)noc2C)c1`, for which the ΔTm on CREB-binding protein [1] was -0.2 °C; in test [3] it was -0.1 °C; in test [5], -0.2 °C; in test [6], 2.3 °C; in [7] it was 1.1 °C; in [8], 3.8 °C. Further, the ΔTm in [9] was 3.8 °C; in [10] it was 3.3 °C; in test [11] it was 3.7 °C; in test [12] it was 3.6 °C. Further, the IC50 in [2] was 7.7 µM; in test [4], 3.3 µM; on CREB-binding protein [13], 49.4 µM.
Take `Cc1noc(C)c1-c1cccc(C(C)O)c1` (racemic): the ΔTm at CREB-binding protein [1] is 1.5 °C; in test [14], 0.2 °C; in [3], 0.2 °C; in test [5], -0.8 °C; in test [6], 3.3 °C; in [7] it was 1.6 °C. The ΔTm in test [8] turned out to be 6.5 °C; in test [9], 6.3 °C; in test [10] it was 5.6 °C; in test [11], 5.4 °C; in test [12], 5.3 °C; in [15] it was 0 °C. Besides, the IC50 worked out at 9.7 µM in test [2], 4.2 µM in test [4] and 45.4 µM on CREB-binding protein [13].
With `CC(=O)c1cccc(-c2c(C)noc2C)c1`, the ΔTm is 1.2 °C at CREB-binding protein [1]; -0.3 °C in test [3]; -0.9 °C in [5]; 1.3 °C in test [6]; -0.2 °C in test [7]; 2.9 °C in test [8]. For the same compound, the shift in melting temperature (ΔTm) worked out at 1.9 °C in test [9], 2.6 °C in test [10], 2.1 °C in test [11] and 2 °C in test [12]. The IC50 came to 24.6 µM in test [2], 6 µM in [4] and 55.7 µM at CREB-binding protein [13].
Turning to `CCOc1cc(-c2c(C)noc2C)cc(C(C)O)c1` (racemic), the ΔTm on CREB-binding protein [1] is 4 °C; in [3], 0 °C; in [5] it was -0.9 °C; in [6], 6.1 °C; in [7], 3.5 °C; in test [8] it was 8.9 °C. The ΔTm came out at 8 °C in [9], 8.3 °C in [10], 8.5 °C in test [11] and 8.5 °C in [12]. Further, the figures for the IC50 (in test [2]; in test [4]; at CREB-binding protein [13]) were 4.8 µM, 1.6 µM and 28.1 µM, respectively.
Regarding `Cc1noc(C)c1-c1ccccc1`, the ΔTm on CREB-binding protein [1] is 0.6 °C; in test [14], -0.1 °C; in [3], 0 °C; in test [5] it was -0.6 °C; in test [6] it was 0.9 °C; in [7], 0 °C. For the same compound, the ΔTm was 1.9 °C in test [8]; 2.6 °C in test [9]; 2.1 °C in test [10]; 2 °C in test [11]; 1.6 °C in [12]; -0.8 °C in test [15]. Also, the IC50 in [2] was 84.2 µM; in test [4], 34.3 µM; at CREB-binding protein [13], over 200 µM.
As to `CN1CCCC1=O` [METHYLPYRROLIDONE], the IC50 on CREB-binding protein [16] is 2300 µM; in test [17], 34000 µM.
On to `CCOc1cccc(-c2c(C)noc2C)c1`, for which the ΔTm on CREB-binding protein [1] is 0.7 °C; in test [3], -0.2 °C; in test [5] it was -0.9 °C; in test [6], 1.3 °C; in test [7], -0.4 °C; in test [8], 4.2 °C. Besides, the ΔTm in [9] came out at 4 °C; in [10], 3.7 °C; in test [11] it was 2.8 °C; in test [12] it was 2.7 °C. In addition, the IC50 in test [2] was 23.2 µM; in test [4], 7.4 µM; on CREB-binding protein [13] it was 86.9 µM.
Take `CCOc1cc(C(C)=O)cc(-c2c(C)noc2C)c1`: the ΔTm was 3.4 °C on CREB-binding protein [1]; -0.3 °C in test [3]; -1 °C in test [5]; 3.2 °C in test [6]; 6 °C in [8]; 6.5 °C in [9]. For the same compound, the ΔTm is 5.3 °C in test [10], 5.1 °C in test [11] and 4.8 °C in test [12]. The IC50 in [2] amounted to 7.5 µM; in test [4] it was 2.3 µM; at CREB-binding protein [13], 12.9 µM.
As for `Cc1noc(C)c1-c1ccc2c(c1)CN(C)C(=O)N2`, the ΔTm at CREB-binding protein [1] was 3.8 °C; in test [3] it was 0.7 °C; in test [5], -0.2 °C; in test [6], 5.4 °C; in test [7], 3.2 °C; in test [8], 6.8 °C. In addition, the ΔTm in test [10] was determined as 6.2 °C; in test [11], 8 °C; in [12], 7.2 °C. In addition, the IC50 on CREB-binding protein [13] worked out at 3.4 µM.
As to `CCOc1cc(C(=O)O)cc(-c2c(C)noc2C)c1`, the ΔTm was 2.9 °C on CREB-binding protein [1]; -0.1 °C in test [14]; -0.1 °C in test [3]; -1.2 °C in test [5]; 1.1 °C in test [6]; -0.8 °C in test [7]. The ΔTm was 2.6 °C in test [8]; 2.2 °C in test [9]; 2.5 °C in test [10]; 2.3 °C in [11]; 2.2 °C in [12]; -0.5 °C in [15]. In addition, the IC50 is 51.2 µM in test [2], 28.2 µM in test [4] and 32.2 µM on CREB-binding protein [13].
